Assay results as given in ChEMBL document CHEMBL4393712, “Discovery of chalcone-modified estradiol analogs as antitumour agents that Inhibit tumour angiogenesis and epithelial to mesenchymal transition” (Eur J Med Chem, 2019).
Active and inactive are the calls of the source. The calls are words filed in the database; no cut-off is given here.

What was measured:
HET-1A = assay: Cytotoxicity against human HET-1A cells assessed as reduction in cell viability measured after 48 to 72 hrs by MTT assay; assay type: cell-based
How it was run: (§1)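 Cells seeded at 3 × 10^3 per well in 96-well plates, incubated overnight, then given fresh medium with a range of drug concentrations for 48 h or 72 h. MTT added (final 500 µg/mL) for 4 h, formazan dissolved in DMSO, absorbance at 570 nm; IC50 derived. Mean ± SD of 3 independent tests.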

HUVEC [1] = assay: Antimigratory activity against HUVEC at 2 to 10 uM measured after 24 hrs by transwell assay; assay type: functional, cell-based; conditions: Homo sapiens
How it was run: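 Cells seeded on upper side of polycarbonate transwell filters in serum-free medium, drug at 0, 2 or 10 µM; complete serum-containing medium in lower chamber as chemoattractant. After 24 h migrated cells fixed in 4% paraformaldehyde 20 min, crystal violet stained 20 min, imaged and counted. Three independent experiments.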

A549 = assay: Antitumour activity against human A549 cells assessed as cell growth inhibition measured after 72 hrs by SRB assay; assay type: functional, cell-based; conditions: A549, 72 h
How it was run: (§2)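 Exponentially growing cells trypsinized, seeded at 5 × 10^4 cells/mL in 96-well plates, cultured overnight, then exposed to compounds for 72 h. Cells fixed with 10% TCA 1 h, stained with SRB 15 min, dye dissolved in Tris-HCl, absorbance read; 50% growth-inhibitory concentration calculated.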

MGC-803 = assay: Cytotoxicity against human MGC803 cells assessed as reduction in cell viability measured after 48 to 72 hrs by MTT assay; assay type: cell-based; how it was run: as §1
[2] = Hepatotoxicity in nude mouse xenografted with human MCF7 cells assessed as slight increase in serum alanine transaminase level at 22.5 to 45 mg/kg/day, ip administered for 21 days by biochemical automatic analyzer; assay type: toxicity, organism-based; conditions: in vivo, 504 h
HUVEC [3] = assay: Antimigratory activity against HUVEC at 2 to 10 uM measured after 48 hrs by wound healing assay; assay type: functional, cell-based; conditions: Homo sapiens
How it was run: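 Cells seeded in 6-well plates, monolayer scratched with pipette tip, washed twice, kept in medium with 2% FBS. Gaps imaged, then drug added (0, 2 or 10 µM for HUVEC and MCF-7); gaps re-imaged after 48 h and migration rate calculated. Three independent experiments; one-way ANOVA.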

MCF7 [4] = assay: Inhibition of epithelial-mesenchymal transition in human MCF7 cells assessed as decrease in N-cadherin expression level at 2 to 10 uM after 48 hrs by Western blot analysis; assay type: functional, cell-based
How it was run: (§3)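 MCF-7 cells in RPMI 1640 with 10% FBS, 37 °C, 5% CO2, exposed to no drug, 2 or 10 µM for 48 h. RIPA lysates, BCA quantitation, 8% SDS-PAGE, PVDF transfer, primary antibodies overnight 4 °C, secondary 2 h RT, ECL and densitometry for ZO-1, E-cadherin, N-cadherin, vimentin. Mean ± SD of 3 independent tests.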

[5] = Toxicity in nude mouse xenografted with human MCF7 cells assessed as increase in body weight at 22.5 to 45 mg/kg/day, ip administered for 21 days; assay type: organism-based; conditions: in vivo, 504 h
How it was run: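 Nude mice (male/female, 4–6 weeks) injected subcutaneously in right forelimb with 5 × 10^7 MCF-7 cells in 200 µL saline; at mean tumour 100 mm3 randomized (n = 5/group): saline 0.2 mL/day, 22.5 or 45 mg/kg/day ip for 21 days. Body weight and tumour volume (length × width²/2) every other day; tumours weighed at day 21.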

[6] = Hepatotoxicity in nude mouse xenografted with human MCF7 cells assessed as slight increase in serum aspartate transaminase level at 22.5 to 45 mg/kg/day, ip administered for 21 days by automatic biochemical analyzer; assay type: toxicity, organism-based; conditions: in vivo, 504 h
MCF7 [7] = assay: Inhibition of epithelial-mesenchymal transition in human MCF7 cells assessed as increase in E-cadherin expression level at 2 to 10 uM after 48 hrs by Western blot analysis; assay type: functional, cell-based; how it was run: as §3
SK-N-SH = assay: Antitumour activity against human SK-N-SH cells assessed as cell growth inhibition measured after 72 hrs by SRB assay; assay type: functional, cell-based; how it was run: as §2
GES1 = assay: Cytotoxicity against human GES-1 cells assessed as reduction in cell viability measured after 48 to 72 hrs by MTT assay; assay type: cell-based; how it was run: as §1

Structure (SMILES): COc1cc2c(cc1O)CC[C@@H]1[C@@H]2CC[C@]2(C)C(=O)/C(=C/c3ccc(Cl)cc3)C[C@@H]12
- IC50 (HET-1A): > 100 µM
- Activity (HUVEC [1]): Active
- IC50 (A549): 23.2 µM
- Activity (MGC-803): Toxic
- Activity [2]: Toxic
- Activity (HUVEC [3]): Active
- inhibition (MCF7 [4]): Active
- Activity [5]: Non-Toxic
- Activity [6]: Toxic
- inhibition (MCF7 [7]): Active
- IC50 (SK-N-SH): 24.7 µM
- Activity (GES1): Toxic
